Data on one molecule can be found in ChEMBL document CHEMBL4145448, “Broad activity of diphenyleneiodonium analogues against Mycobacterium tuberculosis, malaria parasites and bacterial pathogens” (Eur J Med Chem, 2018).

Series [1] concerns Acinetobacter baumannii. The experiment in a line: Antibacterial activity against Acinetobacter baumannii ATCC 17978 col10 after 18 hrs by broth microdilution method. It counts as functional. Particulars: ATCC 17978 col10, 18 h. The essentials: (§1)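 Broth microdilution per CLSI in cation-adjusted Mueller-Hinton broth. 100 µL inoculum (~10^6 cfu/mL in CaMHB) mixed with 100 µL CaMHB containing compound, 0 to 128 µM. Incubated 18 h at 37 °C. MIC taken as the lowest concentration with no visible growth. Polymyxin B served as positive control. Isolates were stored at -80 °C in tryptone soy broth with 20% glycerol.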

Series [2] is described as follows: Selectivity index, ratio of CC50 for human HepG2 cells in presence of 1% FBS to MIC for Pseudomonas aeruginosa isolate 19147nm. It counts as toxicity. Particulars: read-out: Selectivity Index. In a few lines:
(§2)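 Selectivity index is CC50 (1% FBS) divided by MIC. […] They then got compound at 300 to 0.14 µM (3-fold steps) for 24 h at 37 °C, 5% CO2. Resazurin (10 µM, 2 h) was read at ex/em 560/590 in duplicate wells. For MIC, CLSI broth microdilution was run in CaMHB with ~10^6 cfu/mL inoculum and 0–128 µM compound.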

Series [3] relates to Klebsiella pneumoniae. The series can be described thus: Antibacterial activity against Klebsiella pneumoniae isolate 1 after 18 hrs by broth microdilution method. It counts as functional. The note with it: isolate 1, 18 h. In a few lines:
as §1
On the technique in general: Dilution methods test growth across graded concentrations, often in twofold steps.

Series [4] is described as follows: Selectivity index, ratio of CC50 for human HepG2 cells in presence of 1% FBS to MIC for Acinetobacter baumannii ATCC 19606. It counts as toxicity. The note with it: read-out: Selectivity Index.
Series [5] relates to Plasmodium falciparum. The experiment in a line: microbe, parasite or virus in culture. Particulars: CS2, 90 h.
For series [6], the system named is Staphylococcus aureus. The experiment in a line: Antibacterial activity against methicillin-resistant Staphylococcus aureus ATCC 43300 after 18 hrs by broth microdilution method. Particulars: ATCC 43300, 18 h. The series is classed as functional. The essentials:
as §1

For series [7], the system named is Klebsiella pneumoniae. The series can be described thus: Antibacterial activity against Klebsiella pneumoniae isolate 248-33-D after 18 hrs by broth microdilution method. It counts as functional. The essentials:
as §1

The subject of series [8] is Acinetobacter baumannii. The experiment in a line: Antibacterial activity against Acinetobacter baumannii ATCC 17978 after 18 hrs by broth microdilution method. The series is classed as functional. Particulars: ATCC 17978, 18 h. In a few lines: as §1
A short description of series [9]: Selectivity index, ratio of CC50 for human HepG2 cells in presence of 1% FBS to MIC for Acinetobacter baumannii ATCC 17978 col10. It counts as toxicity. The note with it: read-out: Selectivity Index.
Series [10] is described as follows: Selectivity index, ratio of CC50 for human HepG2 cells in presence of 1% FBS to MIC for Mycobacterium tuberculosis H37Rv ATCC 25618. The series is classed as toxicity. Particulars: read-out: Selectivity Index.
The subject of series [11] is Plasmodium knowlesi. The experiment in a line: microbe, parasite or virus in culture. The note with it: YH1, 90 h.
Series [12] is described as follows: Selectivity index, ratio of CC50 for human HepG2 cells in presence of 1% FBS to MIC for Escherichia coli N2381. It counts as toxicity. Particulars: read-out: Selectivity Index.
For series [13], the system named is Acinetobacter baumannii. The series can be described thus: Antibacterial activity against Acinetobacter baumannii isolate 07AC-336 after 18 hrs by broth microdilution method. The note with it: isolate 07AC-336, 18 h. The series is classed as functional. The essentials: as §1
A short description of series [14]: Selectivity index, ratio of CC50 for human HepG2 cells in presence of 1% FBS to MIC for Acinetobacter baumannii isolate 07AC-336. The series is classed as toxicity. Particulars: read-out: Selectivity Index.
Series [15] in a line: Selectivity index, ratio of CC50 for human HepG2 cells in presence of 1% FBS to MIC for Klebsiella pneumoniae isolate 224-11-C. The series is classed as toxicity. Particulars: read-out: Selectivity Index.
Series [16] can be described thus: Selectivity index, ratio of CC50 for human HepG2 cells in presence of 1% FBS to MIC for Klebsiella pneumoniae ATCC 13883. Particulars: read-out: Selectivity Index. It counts as toxicity.
Series [17] has as its system Pseudomonas aeruginosa. The experiment in a line: Antibacterial activity against Pseudomonas aeruginosa isolate 18878B klon 1 after 18 hrs by broth microdilution method. It counts as functional. Particulars: isolate 18878B klon 1, 18 h. In a few lines: as §1
In series [18] the test system is Escherichia coli. The series can be described thus: Antibacterial activity against Escherichia coli N4149 after 18 hrs by broth microdilution method. The series is classed as functional. Particulars: N4149, 18 h. The essentials:
as §1

Series [19] has as its system Mycobacterium tuberculosis. The experiment in a line: Antimycobacterial activity against Mycobacterium tuberculosis H37Rv ATCC 25618 after 7 days by resazurin dye based assay. The series is classed as functional. Particulars: H37Rv ATCC 25618, 168 h. The essentials:
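H37Rv grown at 37 °C in 7H9 with 10% ADC, 0.5% glycerol and 0.02% tyloxapol. Compounds serially diluted in water, 0 to 10 µM, in triplicate. Culture adjusted to OD600 0.001 and incubated 7 days at 37 °C. Resazurin (0.05% w/v) added for 4-24 h and fluorescence read at 590 nm. MIC is the lowest concentration giving complete growth inhibition versus untreated. Rifampicin served as control.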

A short description of series [20]: Selectivity index, ratio of CC50 for human HepG2 cells in presence of 1% FBS to MIC for Pseudomonas aeruginosa QLD PSA 1. The series is classed as toxicity. The note with it: read-out: Selectivity Index. In a few lines:
as §2

The subject of series [21] is Pseudomonas aeruginosa. The experiment in a line: Antibacterial activity against Pseudomonas aeruginosa QLD PSA 1 after 18 hrs by broth microdilution method. It counts as functional. Particulars: QLD PSA 1, 18 h. In a few lines: as §1
A short description of series [22]: Selectivity index, ratio of CC50 for human HepG2 cells in presence of 1% FBS to MIC for vancomycin-resistant Staphylococcus aureus ATCC 700699. The series is classed as toxicity. The note with it: read-out: Selectivity Index. In a few lines: as §2

pIC50: −log10 of the molar value.

One may read the MIC as the lowest concentration that inhibits growth of the organism. Low values mean a more susceptible organism, high ones a less susceptible organism. What is called pIC50 is −log10 of the IC50, conventionally taken in molar units. Lower therefore signals a large IC50. Regarding `c1ccc2c(c1)[I+]c1ccccc1-2`, the MIC in [1] turned out to be 0.58 µM; in [3], 75 µM; in [6], 4.7 µM; in series [7] it was 37 µM; in series [8] it was 2.3 µM; in [13] it was 19 µM. Further, the minimum inhibitory concentration (MIC) came to 4.7 µM in series [17], 37 µM in series [18], 0.3 µM in series [19] and 9.3 µM in [21]. In addition, the selectivity ratio in series [2] stood at 13; in [4] it was 3.1; in [9] it was 50; in [10], 96; in series [12], 0.78; in [14], 1.6. In addition, the selectivity ratio in series [15] turned out to be 0.78; in [16], 0.78; in series [20], 3.1; in series [22] it was 1.6. The pIC50 in series [5] is 7.40; in series [11], 6.13.
